≈ marks a conversion by molar mass, not a printed value. *1 amine or outer side, *2 acyl side, *3 side chain or, on linkers, in order; H or OH if unused. Where a SMILES comes first, the peptide text is derived from it. Bridges are numbered along the chain shown (N, C = ends). [ ]: non-standard residue; d: D form. The star is where a group is joined. hTyr(3S-OH,4S-OH,3'-OSO3H) = N[C@H](C(=O)O)[C@H](O)[C@@H](O)c1ccc(O)c(OS(=O)(=O)O)c1; Orn(4R-OH,5R-OH) = O=C([C@H](C[C@@H](O)[C@@H](O)N[*:3])N[*:1])[*:2]; Pro(3S-OH,4S-Me) = C[C@H]1CN[C@H](C(=O)O)[C@H]1O; X1 = CCCCCOc1ccc(-c2cc(-c3ccc(C(=O)*)cc3)no2)cc1; Gln(3R-OH) = NC(=O)C[C@@H](O)[C@H](N)C(=O)O; Hyp = O=C(O)[C@@H]1C[C@@H](O)CN1
Key:
Type in all cases: functional
Candida albicans [1] = experiment: Antifungal activity against Candida albicans NCPF6525 after 24 hrs by EUCAST test
In short: (§1)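 EUCAST broth microdilution with aqueous doubling dilutions of drug. Inoculum grown overnight at 30°C in NGY, then added to MOPS-buffered RPMI 1640 with 2% glucose at an initial 10^5 yeasts/ml. Incubated 35°C for 24 h. MICs taken from triplicate spectrophotometric dose-response data as 50% and 80% growth-reduction endpoints.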

Candida albicans [2] = experiment: Antifungal activity against Candida albicans T28 after 24 hrs by CLSI M27-A test
In short: (§2)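 CLSI M27-A broth microdilution with aqueous doubling dilutions of drug. Inoculum grown overnight at 30°C in NGY medium, then added to MOPS-buffered RPMI 1640 at an initial 10^3 yeasts/ml. Incubated 35°C for 24 h. MIC read visually as the lowest concentration giving a marked decrease in visible growth; paradoxical or trailing growth noted.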

Candida albicans [3] = experiment: Antifungal activity against Candida albicans T32 after 24 hrs by EUCAST test; in short: as §1
Candida albicans [4] = experiment: Antifungal activity against Candida albicans NR2 after 24 hrs by CLSI M27-A test; in short: as §2
Candida albicans [5] = experiment: Antifungal activity against Candida albicans NR2 after 24 hrs by EUCAST test; in short: as §1
Candida albicans [6] = experiment: Antifungal activity against Candida albicans SC5314 after 24 hrs by CLSI M27-A test; details: SC5314, 24 h; in short: as §2
Candida albicans [7] = experiment: Antifungal activity against Candida albicans SCS140136P after 24 hrs by CLSI M27-A test; in short: as §2
Candida albicans [8] = experiment: Antifungal activity against Candida albicans SCS67023C after 24 hrs by EUCAST test; in short: as §1
Candida albicans [9] = experiment: Antifungal activity against Candida albicans AM2003/0083 after 24 hrs by CLSI M27-A test; in short: as §2
Candida albicans [10] = experiment: Antifungal activity against Candida albicans HK04M102095 after 24 hrs by EUCAST test; in short: as §1
Candida albicans [11] = experiment: Antifungal activity against Candida albicans JIMS146204 after 24 hrs by EUCAST test; in short: as §1
Candida albicans [12] = experiment: Antifungal activity against Candida albicans NCPF6525 after 24 hrs by CLSI M27-A test; in short: as §2
Candida albicans [13] = experiment: Antifungal activity against Candida albicans NR3 after 24 hrs by EUCAST test; in short: as §1
Candida albicans [14] = experiment: Antifungal activity against Candida albicans CAI4RI after 24 hrs by EUCAST test; in short: as §1
Candida albicans [15] = experiment: Antifungal activity against Candida albicans T26 after 24 hrs by CLSI M27-A test; in short: as §2
Candida albicans [16] = experiment: Antifungal activity against Candida albicans T26 after 24 hrs by EUCAST test; in short: as §1
Candida albicans [17] = experiment: Antifungal activity against Candida albicans Y109 after 24 hrs by EUCAST test; in short: as §1
Candida dubliniensis [18] = experiment: Antifungal activity against Candida dubliniensis 75/043 after 24 hrs by EUCAST test; in short: as §1
Candida dubliniensis [19] = experiment: Antifungal activity against Candida dubliniensis 81/060 after 24 hrs by EUCAST test; in short: as §1
Candida dubliniensis [20] = experiment: Antifungal activity against Candida dubliniensis AMCC after 24 hrs by EUCAST test; in short: as §1
Candida dubliniensis [21] = experiment: Antifungal activity against Candida dubliniensis Leic875 after 24 hrs by EUCAST test
In short: (§3)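 Yeasts were grown overnight at 30°C in NGY, then inoculated at 10^5 yeasts/ml initial concentration into MOPS-buffered RPMI 1640 with 2% glucose containing aqueous doubling dilutions of drug. Plates were held at 35°C for 24 h. MICs came from triplicate spectrophotometric dose-response data at 50% and 80% growth-reduction endpoints. Trailing meant a >100-fold gap between these endpoints; paradoxical meant regrowth ≥5% above the curve minimum.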

Candida dubliniensis [22] = experiment: Antifungal activity against Candida dubliniensis Leic952 after 24 hrs by EUCAST test; in short: as §3
Candida dubliniensis [23] = experiment: Antifungal activity against Candida dubliniensis SCS17154969-1 after 24 hrs by EUCAST test; in short: as §3
Candida dubliniensis [24] = experiment: Antifungal activity against Candida dubliniensis SCS17154969-2 after 24 hrs by CLSI M27-A test
In short: (§4)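 Broth microdilution with echinocandins as aqueous doubling dilutions. Yeasts were grown overnight at 30°C in NGY and seeded at 10^3 yeasts/ml initial concentration in MOPS-buffered RPMI 1640, then incubated at 35°C for 24 h. The MIC was read visually as the lowest concentration giving a marked decrease in visible growth; paradoxical or trailing growth was noted.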

Candida dubliniensis [25] = experiment: Antifungal activity against Candida dubliniensis SCS17154969-2 after 24 hrs by EUCAST test; in short: as §3
Candida dubliniensis [26] = experiment: Antifungal activity against Candida dubliniensis ANSA 23a after 24 hrs by EUCAST test; in short: as §3
Candida dubliniensis [27] = experiment: Antifungal activity against Candida dubliniensis B71507 after 24 hrs by CLSI M27-A test; in short: as §4
Candida dubliniensis [28] = experiment: Antifungal activity against Candida dubliniensis J930936 after 24 hrs by EUCAST test; in short: as §3
Candida dubliniensis [29] = experiment: Antifungal activity against Candida dubliniensis J931021 after 24 hrs by CLSI M27-A test; in short: as §4
Candida dubliniensis [30] = experiment: Antifungal activity against Candida dubliniensis KR after 24 hrs by CLSI M27-A test; in short: as §4
Candida dubliniensis [31] = experiment: Antifungal activity against Candida dubliniensis ST after 24 hrs by CLSI M27-A test; in short: as §4
Pichia kudriavzevii [32] = experiment: Antifungal activity against Candida krusei ATCC 6258 after 24 hrs by EUCAST test; details: ATCC 6258, 24 h; in short: as §3
Pichia kudriavzevii [33] = experiment: Antifungal activity against Candida krusei ATCC 6258 after 24 hrs by CLSI M27-A test; details: ATCC 6258, 24 h
In short: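 Broth microdilution per CLSI M27-A. Drugs were prepared as aqueous doubling dilutions. Inoculum was grown overnight at 30°C in neopeptone-yeast extract-glucose medium, then added to MOPS-buffered RPMI 1640 at an initial 10^3 yeasts/ml. Plates were incubated at 35°C for 24 h. MIC was read visually as the lowest concentration giving a marked decrease in visible growth.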

Candida dubliniensis [34] = experiment: Antifungal activity against Candida dubliniensis 90/033 after 24 hrs by CLSI M27-A test; in short: as §2

Structure (SMILES)	MIC50 (Candida albicans [1])	MIC50 (Candida albicans [2])	MIC50 (Candida albicans [3])	MIC50 (Candida albicans [4])	MIC50 (Candida albicans [5])	MIC50 (Candida albicans [6])	MIC50 (Candida albicans [7])	MIC50 (Candida albicans [8])	MIC50 (Candida albicans [9])	MIC50 (Candida albicans [10])	MIC50 (Candida albicans [11])	MIC50 (Candida albicans [12])	MIC50 (Candida albicans [13])	MIC50 (Candida albicans [14])	MIC50 (Candida albicans [15])	MIC50 (Candida albicans [16])	MIC50 (Candida albicans [17])	MIC50 (Candida dubliniensis [18])	MIC50 (Candida dubliniensis [19])	MIC50 (Candida dubliniensis [20])	further results
CC[C@H](C)C[C@H](C)CCCCCCCCC(=O)N[C@H]1C[C@@H](O)[C@@H](NCCN)NC(=O)[C@@H]2[C@@H](O)CCN2C(=O)[C@H]([C@H](O)CCN)NC(=O)[C@H]([C@H](O)[C@@H](O)c2ccc(O)cc2)NC(=O)[C@@H]2C[C@@H](O)CN2C(=O)[C@H]([C@@H](C)O)NC1=O [CASPOFUNGIN]	1 µg/mL (≈ 0.915 µM)	0.25 µg/mL (≈ 0.229 µM)	0.13 µg/mL (≈ 0.119 µM)	4 µg/mL (≈ 3.66 µM)	4 µg/mL (≈ 3.66 µM)	0.5 µg/mL (≈ 0.457 µM)	0.5 µg/mL (≈ 0.457 µM)	0.25 µg/mL (≈ 0.229 µM)	0.5 µg/mL (≈ 0.457 µM)	0.25 µg/mL (≈ 0.229 µM)	0.25 µg/mL (≈ 0.229 µM)	0.13 µg/mL (≈ 0.119 µM)	4 µg/mL (≈ 3.66 µM)	4 µg/mL (≈ 3.66 µM)	8 µg/mL (≈ 7.32 µM)	16 µg/mL (≈ 14.6 µM)	2 µg/mL (≈ 1.83 µM)	0.25 µg/mL (≈ 0.229 µM)	0.25 µg/mL (≈ 0.229 µM)	0.25 µg/mL (≈ 0.229 µM)	MIC50 (Candida dubliniensis [21]): 0.25 µg/mL (≈ 0.229 µM); MIC50 (Candida dubliniensis [22]): 0.25 µg/mL (≈ 0.229 µM); MIC50 (Candida dubliniensis [23]): 0.5 µg/mL (≈ 0.457 µM); MIC50 (Candida dubliniensis [24]): 0.5 µg/mL (≈ 0.457 µM); MIC50 (Candida dubliniensis [25]): 0.5 µg/mL (≈ 0.457 µM); MIC50 (Candida dubliniensis [26]): 0.25 µg/mL (≈ 0.229 µM); MIC50 (Candida dubliniensis [27]): 0.5 µg/mL (≈ 0.457 µM); MIC50 (Candida dubliniensis [28]): 0.25 µg/mL (≈ 0.229 µM); MIC50 (Candida dubliniensis [29]): 0.5 µg/mL (≈ 0.457 µM); MIC50 (Candida dubliniensis [30]): 0.5 µg/mL (≈ 0.457 µM); MIC50 (Candida dubliniensis [31]): 0.5 µg/mL (≈ 0.457 µM); MIC50 (Pichia kudriavzevii [32]): 2 µg/mL (≈ 1.83 µM); MIC50 (Pichia kudriavzevii [33]): 1 µg/mL (≈ 0.915 µM)
CCCCCOc1ccc(-c2cc(-c3ccc(C(=O)N[C@H]4C[C@@H](O)[C@@H](O)NC(=O)[C@@H]5[C@@H](O)[C@@H](C)CN5C(=O)[C@H]([C@H](O)CC(N)=O)NC(=O)[C@H]([C@H](O)[C@@H](O)c5ccc(O)c(OS(=O)(=O)O)c5)NC(=O)[C@@H]5C[C@@H](O)CN5C(=O)[C@H]([C@@H](C)O)NC4=O)cc3)no2)cc1 [MICAFUNGIN] (X1-[Orn(4R-OH,5R-OH)]T[Hyp][hTyr(3S-OH,4S-OH,3'-OSO3H)][Gln(3R-OH)][Pro(3S-OH,4S-Me)]; lactam 1-C)	≤ 0.032 µg/mL	≤ 0.032 µg/mL	≤ 0.032 µg/mL	0.25 µg/mL (≈ 0.197 µM)	0.5 µg/mL (≈ 0.394 µM)	≤ 0.032 µg/mL	≤ 0.032 µg/mL	≤ 0.032 µg/mL	≤ 0.032 µg/mL	≤ 0.032 µg/mL	≤ 0.032 µg/mL	≤ 0.032 µg/mL	2 µg/mL (≈ 1.57 µM)	0.5 µg/mL (≈ 0.394 µM)	1 µg/mL (≈ 0.787 µM)	1 µg/mL (≈ 0.787 µM)	0.25 µg/mL (≈ 0.197 µM)	≤ 0.032 µg/mL	≤ 0.032 µg/mL	≤ 0.032 µg/mL	MIC50 (Candida dubliniensis [34]): ≤ 0.032 µg/mL; MIC50 (Candida dubliniensis [21]): ≤ 0.032 µg/mL; MIC50 (Candida dubliniensis [22]): 0.063 µg/mL (≈ 0.0496 µM); MIC50 (Candida dubliniensis [23]): 0.063 µg/mL (≈ 0.0496 µM); MIC50 (Candida dubliniensis [24]): ≤ 0.032 µg/mL; MIC50 (Candida dubliniensis [25]): 0.063 µg/mL (≈ 0.0496 µM); MIC50 (Candida dubliniensis [26]): ≤ 0.032 µg/mL; MIC50 (Candida dubliniensis [27]): ≤ 0.032 µg/mL; MIC50 (Candida dubliniensis [28]): ≤ 0.032 µg/mL; MIC50 (Candida dubliniensis [29]): ≤ 0.032 µg/mL; MIC50 (Candida dubliniensis [30]): ≤ 0.032 µg/mL; MIC50 (Candida dubliniensis [31]): ≤ 0.032 µg/mL; MIC50 (Pichia kudriavzevii [32]): 0.13 µg/mL (≈ 0.102 µM); MIC50 (Pichia kudriavzevii [33]): 0.13 µg/mL (≈ 0.102 µM)

Source: ChEMBL document CHEMBL1143838, “Candida albicans and Candida dubliniensis respond differently to echinocandin antifungal agents in vitro” (2007)
